What is called MIC is the smallest concentration in the dilution series that meets the test's criterion for growth inhibition.

Drawing on ChEMBL document CHEMBL1135500, “Highly antibacterial active aminoacyl penicillin conjugates with acylated bis-catecholate siderophores based on secondary diamino acids and related compounds” (2002), this text covers Activity, MIC and Zone of inhibition for 21 compounds.

Molecules are shown by their SMILES. Values after ≈ are worked out from the molar mass of the structure shown.

Common to all, as to format: functional
For test [1], the system named is Pseudomonas aeruginosa. The experiment in a line: Siderophore activity determined using growth promoting assay in ATCC 27853 strain of Pseudomonas aeruginosa under iron limited conditions. In short, it runs like this: (§1)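 Growth promotion under iron limitation. Overnight Nutrient Agar cultures suspended in medium VA to 1 McFarland, then 1.5 mL mixed into 99 mL Al2O3-treated Hall-Ratledge agar (pH 6.8) with trace elements and EDDHA. 5 µL of 2 mM compound applied on 6 mm paper disks. Growth zone around disks measured after 18-20 h at 37 °C.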

Test [2] deals with Pseudomonas aeruginosa. The experiment in a line: Siderophore activity determined using growth promoting assay in K799/WT strain of Pseudomonas aeruginosa under iron limited conditions. Summed up: as §1
Test [3] deals with Pseudomonas aeruginosa. The test is described as follows: (§2) Siderophore activity determined using growth promoting assay in NCTC-10662 strain of Pseudomonas aeruginosa under iron limited conditions. Also on record: unit not given beside the values. In short, it runs like this:
as §1

The subject of test [4] is Escherichia coli. The test is described as follows: Siderophore activity determined using growth promoting assay in ATCC 25922 strain of Escherichia coli under iron limited conditions. In short, it runs like this: as §1
The subject of test [5] is Pseudomonas aeruginosa. The experiment in a line: Siderophore activity determined using growth promoting assay in SG137 strain of Pseudomonas aeruginosa under iron limited conditions. In short, it runs like this:
as §1

In test [6] the test system is Pseudomonas aeruginosa. The test is described as follows: Siderophore activity determined using growth promoting assay in ATCC 9027 strain of Pseudomonas aeruginosa under iron limited conditions. In short, it runs like this: as §1
Test [7] has as its system Pseudomonas aeruginosa. The test is described as §2. Summed up:
as §1

The test system of test [8] is Pseudomonas aeruginosa. The experiment in a line: In vitro antibacterial activity against ATCC 27853 strain of Pseudomonas aeruginosa. Summed up: (§3)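 MIC by microbroth dilution in Mueller-Hinton broth following NCCLS guidelines.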
Test [9] relates to Klebsiella pneumoniae. The test is described as follows: In vitro antibacterial activity against ATCC 100331 strain of Klebsiella pneumoniae. Summed up:
as §3

Test [10] deals with Stenotrophomonas maltophilia. The test is described as follows: In vitro antibacterial activity against GN 12873 strain of Stenotrophomonas maltophilia. In short, it runs like this: as §3
In test [11] the test system is Pseudomonas aeruginosa. The test is described as follows: In vitro antibacterial activity against SG 137 strain of Pseudomonas aeruginosa. In short, it runs like this:
as §3

Test [12] has as its system Escherichia coli. The experiment in a line: Influence of siderophore receptor on antibacterial activity in Escherichia coli (H1443) using agar diffusion assay. In short, it runs like this:
(§4)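 Agar diffusion in Nutrient Agar with E. coli K-12 mutants altered in catecholate siderophore receptors Cir, Fiu and FepA. 50 µL of a 0.2 mM compound solution filled into 9 mm agar wells, with clavulanic acid 10 µg/mL added to block the penicillinase selection marker. Inhibition zone diameters (mm) read after overnight incubation at 37 °C.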
(Agar diffusion results depend on both activity and mobility in agar.)

Test [13] concerns Escherichia coli. The test is described as follows: Influence of siderophore receptor on antibacterial activity in Escherichia coli (H1877) using agar diffusion assay. In short, it runs like this:
as §4

The test system of test [14] is Escherichia coli. The test is described as follows: Influence of siderophore receptor on antibacterial activity in Escherichia coli (H1876) using agar diffusion assay. Summed up: as §4
Test [15] deals with Staphylococcus aureus. The experiment in a line: In vitro antibacterial activity against SG 511 strain of Staphylococcus aureus. In short, it runs like this:
as §3

In test [16] the test system is Escherichia coli. The test is described as follows: In vitro antibacterial activity against ATCC 25922 strain of Escherichia coli. In short, it runs like this:
as §3

Test [17] has as its system Serratia marcescens. The test is described as follows: In vitro antibacterial activity against SG 621 strain of Serratia marcescens. In short, it runs like this:
as §3

The subject of test [18] is Escherichia coli. The experiment in a line: Influence of siderophore receptor on antibacterial activity in Escherichia coli (1875) using agar diffusion assay. Summed up:
as §4

The subject of test [19] is Escherichia coli. The experiment in a line: Influence of siderophore receptor on antibacterial activity in Escherichia coli (H873) using agar diffusion assay. In short, it runs like this:
as §4

As to `CC(=O)Oc1cccc(C(=O)N(C)CCCN(Cc2ccccc2C(=O)O)C(=O)c2cccc(OC(C)=O)c2OC(C)=O)c1OC(C)=O`, the Activity in test [1] was 20; in test [2], 17; in test [3], 18; in [4] it was 21; in test [5] it was 19.

In the case of `COC(=O)Oc1cccc2c(=O)n(CCC(=O)Nc3cc(NC(=O)CCn4c(=O)oc5c(OC(=O)OC)cccc5c4=O)cc(C(=O)O)c3)c(=O)oc12`, the Activity is 18 in [1]; 20 in test [3]; 20 in [6]; 20 in [4]; 23 in test [5].

In the case of `CC(=O)Oc1cccc(C(=O)NCCCCN(CC(=O)O)C(=O)c2cccc(OC(C)=O)c2OC(C)=O)c1OC(C)=O`, the Activity in test [7] worked out at 25; in test [1], 20; in test [2], 25; in test [6], 20; in test [4], 28; in test [5], 26.

For the compound `COC(=O)Oc1cccc(C(=O)N(CCCn2c(=O)oc3c(OC(=O)OC)cccc3c2=O)C(C)C(=O)NC(C(=O)NC2C(=O)N3C2SC(C)(C)C3C(=O)O)c2ccccc2)c1OC(=O)OC` (configuration not stated), the MIC in [8] is 3.12 µg/mL (≈ 3.28 µM); in test [9] it was less than 0.05 µg/mL; in test [10], 0.4 µg/mL (≈ 0.421 µM); in [11] it was 0.1 µg/mL (≈ 0.105 µM); in [15], 1.56 µg/mL (≈ 1.64 µM); in [16], 0.4 µg/mL (≈ 0.421 µM). In addition, in test [17], the MIC is 0.2 µg/mL (≈ 0.211 µM). For the same compound, the Zone of inhibition in [12] turned out to be 24.5 mm; in [13], 22.5 mm; in test [14] it was 11.5 mm; in [18], 22 mm; in test [19], 25 mm.

With `COC(=O)Oc1cccc(C(=O)N(CCCn2c(=O)oc3c(OC(=O)OC)cccc3c2=O)C(C)CCC(=O)O)c1OC(=O)OC` (configuration not stated), the Activity in [1] came out at 13; in [2], 14; in test [3], 20; in [4], 15; in test [5], 15.

Consider `CC(=O)N(O)CCCCCNC(=O)CCC(=O)N(O)CCCCCNC(=O)CCC(=O)N(O)CCCCCN` [DEFEROXAMINE], for which the Activity in test [1] was 35; in test [2], 36; in test [3] it was 30; in test [6], 35; in test [4], 38; in test [5], 30.

As to `CC(=O)Oc1cccc(C(=O)NCCCCN(Cc2ccccc2OCC(=O)O)C(=O)c2cccc(OC(C)=O)c2OC(C)=O)c1OC(C)=O`, the Activity in test [1] amounted to 18; in test [2] it was 25; in test [3], 27; in [6] it was 26; in test [4], 26.

With `COC(=O)Oc1cccc(C(=O)N(CCCn2c(=O)oc3c(OC(=O)OC)cccc3c2=O)C(C)C(=O)O)c1OC(=O)OC` (configuration not stated), the Activity was found to be 15 in test [1]; 22 in test [2]; 25 in [3]; 22 in [4]; 19 in test [5].

With `COC(=O)Oc1cc(Br)cc(C(=O)N(C)CCCN(CC(=O)O)C(=O)c2cc(Br)cc(OC(=O)OC)c2OC(=O)OC)c1OC(=O)OC`, the Activity in test [1] was found to be 22; in [2], 27; in [3] it was 27; in test [6], 20; in [4] it was 32; in [5] it was 25.

Regarding `COC(=O)Oc1cc(Cl)c(Cl)c(C(=O)N(C)CCCN(CC(=O)O)C(=O)c2c(Cl)c(Cl)cc(OC(=O)OC)c2OC(=O)OC)c1OC(=O)OC`, the Activity was found to be 25 in [1]; 25 in [2]; 30 in [3]; 25 in [6]; 30 in [4]; 30 in [5].

Turning to `CC(=O)Oc1cccc(C(=O)NCCCCN(Cc2ccccc2C(=O)O)C(=O)c2cccc(OC(C)=O)c2OC(C)=O)c1OC(C)=O`, the Activity in test [1] came to 22; in [2], 15; in test [3], 23; in test [4] it was 27; in test [5] it was 21.

Regarding `COC(=O)Oc1cccc(C(=O)N(C)CCCN(CC(=O)O)C(=O)c2cccc(OC(=O)OC)c2OC(=O)OC)c1OC(=O)OC`, the Activity in test [1] was 15; in test [2], 25; in test [3] it was 18; in test [6] it was 13; in [4] it was 20; in test [5], 9.

Regarding `COC(=O)Oc1cccc2c(=O)n(-c3cc(C(=O)O)cc(-n4c(=O)oc5c(OC(=O)OC)cccc5c4=O)c3)c(=O)oc12`, the Activity in test [1] was 15; in test [3] it was 18; in test [6] it was 20; in [4], 20; in test [5], 25.

In the case of `CC(=O)Oc1cccc(C(=O)N(C)CCCN(CC(=O)O)C(=O)c2cccc(OC(C)=O)c2OC(C)=O)c1OC(C)=O`, the Activity worked out at 19 in test [1]; 22 in [2]; 23 in [3]; 18 in test [6]; 20 in test [4]; 15 in test [5].

As for `COC(=O)Oc1cccc(C(=O)N(CCCCn2c(=O)oc3c(OC(=O)OC)cccc3c2=O)CC(=O)O)c1OC(=O)OC`, the Activity in test [1] stood at 18; in [2], 23; in test [3], 24; in test [4] it was 30; in [5] it was 27.

As to `COC(=O)Oc1cccc2c(=O)n(CC(=O)Nc3cc(NC(=O)Cn4c(=O)oc5c(OC(=O)OC)cccc5c4=O)cc(C(=O)O)c3)c(=O)oc12`, the Activity is 15 in test [1]; 20 in test [3]; 20 in test [6]; 15 in test [4]; 20 in [5].

As to `CC(=O)Oc1cccc(C(=O)Nc2cc(NC(=O)c3cccc(OC(C)=O)c3OC(C)=O)cc(C(=O)O)c2)c1OC(C)=O`, the Activity came to 0 in [1]; 17 in [3]; 10 in test [6]; 27 in test [4]; 20 in [5].

For the compound `COC(=O)Oc1cc(Cl)cc(C(=O)N(C)CCCN(CC(=O)O)C(=O)c2cc(Cl)cc(OC(=O)OC)c2OC(=O)OC)c1OC(=O)OC`, the Activity in test [1] was 25; in [2], 25; in test [3], 25; in [6], 24; in test [4] it was 30; in [5], 26.

Turning to `CC(=O)Oc1ccc(C(=O)NCCCCN(CC(=O)O)C(=O)c2ccc(OC(C)=O)c(OC(C)=O)c2)cc1OC(C)=O`, the Activity was 25 in [1]; 20 in test [2]; 14 in test [3]; 19 in test [6]; 21 in test [4]; 10 in test [5].

For `CC(=O)Oc1cccc(C(=O)NCCCCCN(CC(=O)O)C(=O)c2cccc(OC(C)=O)c2OC(C)=O)c1OC(C)=O`, the Activity in test [1] came out at 30; in test [2], 25; in [3], 30; in test [6] it was 20; in test [4], 27; in test [5], 28.

With `CC(=O)Oc1cccc(C(=O)NCCCCN(Cc2ccc(OCC(=O)O)cc2)C(=O)c2cccc(OC(C)=O)c2OC(C)=O)c1OC(C)=O`, the Activity is 22 in test [1]; 12 in test [2]; 23 in test [3]; 25 in test [6]; 27 in test [4]; 19 in [5].
